Bioassay records from PubChem BioAssay.
This excerpt belongs to a sample that is enriched for hits.
Cdc25B inh: human M-phase inducer phosphatase 2 inhibition | P30305 | recombinant Cdc25B, OMFP fluorescence Ex485/Em525 | inhibition, %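 (compounds tested at 10 µM final in the well)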 | actives 0.1% (n = 65,000) | AID 368; in the data active means inhibition above about 50%
MMP-13 inhibitor: MMP13 (human) collagenase inhibition | AID 570 | P45452 | inhibition, % at 4 µM | actives 0.07% (n = 65,000) | MMP-13 fTHP FRET cleavage, Mca fluorescence;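 active means inhibition above the mean of compound-free control plate wells plus 3 SD, cut at about 14% in these data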;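 further: 0% = DMSO wells and 100% = wells with reference MMP-13 inhibitor after basal subtraction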
HePTP inhibitor: human HePTP phosphatase inhibition | recombinant HePTP phosphatase activity, OD absorbance | inhibition, % at 20 µM | actives 0.64% (n = 110,000) | AID 521; in the data active means inhibition above about 50%;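 further: plate controls were vehicle for no effect and reference inhibitor for full effect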
Target sequence (P35236 whole entry, looked up): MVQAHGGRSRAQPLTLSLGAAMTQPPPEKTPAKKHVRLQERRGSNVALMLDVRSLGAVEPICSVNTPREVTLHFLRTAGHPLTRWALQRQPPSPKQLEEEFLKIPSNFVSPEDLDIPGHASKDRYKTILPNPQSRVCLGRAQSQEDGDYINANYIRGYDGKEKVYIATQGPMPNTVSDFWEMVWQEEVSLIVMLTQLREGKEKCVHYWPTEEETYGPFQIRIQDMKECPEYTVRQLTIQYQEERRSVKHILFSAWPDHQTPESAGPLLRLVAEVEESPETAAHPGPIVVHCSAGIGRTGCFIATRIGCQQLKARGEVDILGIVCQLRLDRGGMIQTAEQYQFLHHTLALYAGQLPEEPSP
Ecoli tolC: growth inhibitors of E. coli BW25113 tolC mutant; growth inhibition, % at 10 µM (by protocol); actives 2.2% (n = 65,000); OD615; AID 573;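 active means growth inhibition at or above a cutoff equal to the mean over every tested compound plus 3 SD, cut at about 60% in these data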;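 further: growth measured after 20 h incubation at 37 °C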
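Signal: optical density read at 615 nm; Assay system: E. coli ΔtolC::kan strain BW25113; Times: 20 h incubation with compound, 37 °C; Dosing: 10 µM final, single dose.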
MKP-1 inh: blocks human MKP-1 phosphatase activity; recombinant MKP-1, OMFP hydrolysis fluorescence; P28562; actives 0.15% (n = 65,000); inhibition, %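 (compounds tested at a single concentration somewhere between 10 and 100 µM)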;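 active means inhibition above about 50%, limit read from the data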;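 further: 0% = DMSO max control wells and 100% = wells with enzyme stopped by NaOH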
E coli WT exp: E. coli BW25113 growth inhibition, expanded screen. OD600 absorbance. growth inhibition, % at 100 µM. actives 0.15% (n = 98,000). AID 710;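 active means growth inhibition above about 50% at one test dose, limit read from the data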;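 further: growth measured after 20 h incubation at 37 °C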
Numbers without * were called inactive; / = no result shown.

SMILES	Cdc25B inh	MMP-13 inhibitor	HePTP inhibitor	Ecoli tolC	MKP-1 inh	E coli WT exp
Cc1nnc(Nc2ccc(C(=O)NCCO)cc2)c2ccccc12	-3.3	4.5	6.8	-16.4	-11.4	1.0
Cc1ccc(S(=O)(=O)NCc2nnc(NC(=O)c3ccc(Br)cc3)s2)cc1	/	/	57.6*	/	/	/
COc1ccc(NS(=O)(=O)c2ccc3oc(Nc4ccc5c(c4)OCCO5)nc3c2)cc1	-5.5	2.7	3.2	79.3*	27.6	-11.0
COc1cccc(C(=O)N(Cc2nc(-c3ccc(C)cc3)no2)C(C)C)c1	-16.2	6.6	-0.9	10.4	4.5	2.0
CC1(C)Cc2ccccc2/C(=C(\Cc2ccccc2)C(N)=O)N1	/	/	-5.1	/	/	/
COc1cccc(-c2cc(C(=O)Nc3c(C)nn(Cc4ccccc4C)c3C)no2)c1	-16.3	-1.3	6.2	71.2*	11.0	-6.0
CCOC(=O)N1CCN(c2nc(-c3ccc(F)cc3)cs2)CC1	-2.0	-3.2	0.4	92.5*	15.2	-5.0
O=C(CC1S/C(=N\N=C\c2cccs2)NC1=O)Nc1ccc(C(=O)O)cc1 (centres undefined)	/	/	89.7*	/	/	/
COc1ccccc1N/C(=N/S(=O)(=O)c1ccccc1)c1ccccc1	/	/	5.6	/	/	/
CCOC(=O)CSC1=C(C#N)C(c2ccccc2F)C(C(C)=O)=C(C)N1 (centres undefined)	-11.4	5.2	-1.1	36.2	22.2	4.0
COC(=O)c1c(-c2ccc(C)c(C)c2)csc1N	/	/	103.7*	/	/	/
O=C(CSc1nnc(Cc2cccs2)n1Cc1ccco1)Nc1ccc(Br)cc1	-12.3	-2.3	2.8	100.0*	2.3	-9.0
Cc1ccc(C)n1-c1ccc(C(=O)O)cc1	/	/	/	/	/	5.0
CCN(CC)c1ccc(/C=C2/C(=O)NN(c3ccccc3)C2=O)cc1	/	/	5.3	/	/	/
COc1ccc(-c2nnc(SCc3cc(C)cc(C)c3)o2)cc1	-11.2	-7.0	-1.1	69.4*	24.8	3.0
Cc1ccc(C(=O)CSC2=C(C#N)C(c3ccco3)C3=C(CCCC3=O)N2)cc1 (centres undefined)	17.8	4.7	1.6	1.9	-24.6	-13.0
O=C(CSc1nnc(-c2ccco2)n1Cc1ccco1)NCc1cccs1	-5.0	-1.8	2.6	-2.8	7.8	1.0
COC(=O)c1ccccc1NC(=O)CN(c1ccc(OC)cc1)S(=O)(=O)c1ccc(C)cc1	/	/	50.4*	/	/	/
CC(C)C(=O)N/N=C/c1ccc(OCc2ccccc2)cc1	/	/	/	/	/	-5.0
Clc1ccc(OCCn2ccnc2)c2ccccc12	-22.2	1.1	2.0	100.0*	6.1	64.0*
C/C(=N\N=C1\NC(=O)C(CC(=O)Nc2ccc(C(=O)O)cc2)S1)c1ccc([N+](=O)[O-])cc1 (centres undefined)	/	/	93.7*	/	/	/
N#CCC(=O)NNCc1cc(-c2ccccc2)n(-c2ccccc2)c1-c1ccccc1	/	/	2.2	/	/	/
COc1ccc(CN2CC(C(=O)NCCCN3CCCCCC3)CC2=O)cc1 (centres undefined)	-25.5	-4.5	2.8	-16.4	4.1	2.0
Cc1ccc(S(=O)(=O)NNc2ccccc2)cc1	/	/	/	/	/	-1.0
Cc1cc(Cl)ccc1OC(C)C(=O)Nc1ccccc1N1CCOCC1 (centres undefined)	-4.8	-3.4	9.8	66.1*	0.5	-11.0
SMILES	Cdc25B inh	MMP-13 inhibitor	HePTP inhibitor	Ecoli tolC	MKP-1 inh	E coli WT exp
O=C1NC(=S)NC(=O)C1=Cc1cc(Cl)c(OCc2ccc(C(=O)O)cc2)c(Cl)c1	/	/	103.6*	/	/	/
CC1=CC(C)(C)N2C(=O)C3(SCC(=O)N3c3ccc(O)cc3)c3cc(C)cc1c32 (centres undefined)	0.6	-0.1	-4.6	87.0*	11.8	4.0
O=C(CCCOc1ccccc1)N1CCN(c2ccccn2)CC1	-9.2	-15.9	0.1	-4.9	-10.6	0.0
CCC(=O)NC(=S)NNC(=O)c1ccc([N+](=O)[O-])cc1	/	/	/	/	/	28.0
Cc1ccc(C)n1-c1ccc(C(=O)O)c(Cl)c1	/	/	102.4*	/	/	/
CC1CCCCN1C(=O)CSc1nc(C2CC2)nc2c1cnn2-c1ccccc1 (centres undefined)	-2.8	-0.8	8.1	67.2*	25.3	2.0
CN(c1ccc(O)cc1)c1nc(-c2ccccc2)cs1	-12.4	19.6*	-2.1	97.6*	27.3	/
Oc1ccccc1-c1nc(NCc2ccco2)c2ccccc2n1	12.9	3.0	1.0	13.1	-16.2	2.0
CCN(Cc1ccccc1)C(=O)CCc1nc(-c2ccc(C)cc2)no1	-10.4	4.1	5.7	88.0*	3.0	-9.0
Cc1ccc(Cn2ncn3c(cc4ccccc43)c2=O)cc1	-6.1	-21.5	8.5	64.6*	-2.3	1.0
Cn1c2c(c(=O)n(C)c1=O)C(c1ccc(OC(=O)c3ccc(Br)cc3)cc1)C1C(=O)c3ccccc3C1=N2 (centres undefined)	/	/	-13.9	/	/	/
O=C(Nc1ccccc1)c1cccnc1N1CCOCC1	53.2*	0.4	-1.3	-30.3	0.5	1.0
O=C(Nc1ccc(-c2nc3ccccc3o2)c(O)c1)c1cccc(Cl)c1Cl	/	/	1.3	/	/	/
CC(=O)c1cccc(NC(=O)c2cc(S(=O)(=O)N3CCOCC3)ccc2Cl)c1	/	/	3.5	/	/	/
COc1cc(/C=C2/C(=O)NN(c3ccc(F)c(Cl)c3)C2=O)ccc1OC(C)=O	/	/	12.6	/	/	/
C=CCN1C(=O)/C(=C\c2ccc(-c3ccc(OC)cc3[N+](=O)[O-])o2)C(=O)NC1=S	/	/	-4.0	/	/	/
O=c1c(-c2nc3ccccc3o2)c2oc3ccccc3n2c2ccccc12	-2.8	-17.2	4.9	97.9*	26.0	-3.0
CCCC1(O)CC(c2ccccc2)NC(c2ccccc2)C1C (centres undefined)	/	/	-9.1	/	/	/
COC(=O)c1sccc1NC(=O)c1cccc(Cl)c1	/	/	-17.5	/	/	/
Ic1cccc(/C=N/n2cnnc2)c1	/	/	3.0	/	/	/
O=C(COc1ccccc1[N+](=O)[O-])N=Nc1c(O)[nH]c2ccccc12	/	/	6.9	/	/	/
COc1ccc(CN2CC(C(=O)NCCCN3CCOCC3)CC2=O)cc1 (centres undefined)	65.1*	-6.7	-5.7	-26.0	21.6	5.0
Cn1c(N)c(/C=N/Nc2ccccc2)c(=O)n(C)c1=O	/	/	-19.5	/	/	/
O=C(CC1S/C(=N\N=C\c2cccs2)NC1=O)Nc1ccccc1C(F)(F)F (centres undefined)	/	/	5.4	/	/	/
CCC1=NN(C(=O)c2cccc(O)c2)C(O)(c2ccncc2)C1 (centres undefined)	/	/	8.3	/	/	/
COc1ccc(C2(O)CC3CCC(C2)N3c2nc(C)cc(C)c2C#N)cc1 (centres undefined)	-1.6	-40.7	3.7	85.0*	10.3	-11.0
COc1cc(/C=C(/C#N)C(=O)Nc2cccc(Br)c2)cc([N+](=O)[O-])c1O	/	/	103.6*	/	/	/
COc1ccc(C(=O)NNC(=S)NC(=O)c2ccco2)cc1	/	/	/	/	/	80.0*
NC(N)=N/N=C/c1ccc(OCc2ccc(Cl)cc2)cc1	/	/	/	/	/	100.0*
CC(=O)c1sc(NC(=O)c2ccc3c(c2)OCO3)nc1C	/	/	103.1*	/	/	/
